Test results from PMC5992617 (ACS chemical biology, 2017).
Read-outs that look alike come from different tables or passages of the source. Where no end group is shown, it is not given here. FAM = fluorescein amidite

Assays:
[1] = system: HT1080 cells; assay: Clonogenic survival assay in HT1080 cells with cisplatin; assay type: cell-based, human; conditions: cisplatin 0.6 μM, 4 or 5 1.5 μM, alone
In short: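 HT1080 cells in RPMI 1640 with 10% FBS and 1% penicillin/streptomycin at 37°C, 5% CO₂. Seeded at 600 cells/well in 6-well plates and left overnight. […] Fixed in methanol/acetic acid and Coomassie-stained. Colonies of ≥40 cells counted relative to DMSO controls; Student t-test.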

[2] = system: HPRT gene mutation frequency in HT1080 cells; assay: HPRT mutagenesis assay in HT1080 cells; assay type: cell-based, human; conditions: cisplatin alone 0.6 μM
[3] = system: Rev1^−/− mouse embryonic fibroblasts (MEFs); assay: Clonogenic survival assay in Rev1−/− MEFs with cisplatin; assay type: cell-based; conditions: cisplatin 0.6 μM alone
In short: (§1)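 Wild-type or Rev1⁻/⁻ mouse embryonic fibroblasts in DMEM with 10% FBS and 1% penicillin/streptomycin at 37°C, 5% CO₂. Seeded at 600 cells/well and left overnight. […] Colonies of ≥40 cells Coomassie-counted and expressed relative to DMSO controls. Two experiments, each in triplicate.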

[4] = system: wild-type (WT) mouse embryonic fibroblasts (MEFs); assay: Clonogenic survival assay in WT MEFs with cisplatin; assay type: cell-based; conditions: cisplatin 0.6 μM, 4 or 5 1.5 μM, alone
In short: as §1

[5] = target: T1, C-terminal domain from human Rev1 (Rev1-CT) (human, UniProt Q9UBZ9 1158-1251); assay: SEC
T1 sequence (looked up): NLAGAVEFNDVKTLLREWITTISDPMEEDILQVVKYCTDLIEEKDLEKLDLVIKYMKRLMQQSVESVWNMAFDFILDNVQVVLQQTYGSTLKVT

[6] = target: T1, C-terminal domain from human Rev1 …; assay: fluorescence polarisation
[7] = target: T1, C-terminal domain from human Rev1 …; assay: fluorescence polarisation; remark: listed apart in the source

Which “Colony formation of HT1080 cells, single agent” value [1] does the source give for `N.N.[Cl][Pt][Cl]` [cisplatin] here?
Its value is “minimal effect on colony formation”.

What about the “Increase in HPRT mutations compared to non-treated cells” value [2] of the same molecule?
The value was “approximately 1.9 fold”.

What about the “Sensitivity of Rev1−/− MEFs to cisplatin compared with WT MEFs” value [3] of the same molecule?
The value was “significantly more sensitive”.

What about the “Clonogenic growth of WT MEFs, single agent” value [4] of the same molecule?
Its value is “minimal effect on clonogenic growth”.

Does {FAM}-EMSHKKSFFDKKRSER (peptide, UniProt Q9UBT6 560-575, looked up) bind [5]?
Result: binds

With EMSHKKSFFDKKRSER (peptide, UniProt Q9UBT6 560-575, looked up) [unlabeled Polκ-RIR] as the molecule, how does the IC50 [6] read?
The IC50 was 6.6 ± 0.1 µM.

And the IC50 [7]?
The IC50 was 7.3 ± 1.4 µM.
